Test results reported in ChEMBL document CHEMBL4689842, “EUbOPEN Chemogenomics Library wave 1” (2021).

System: U2OS
Test: Multiplex assay against U2OS
Assay type: toxicity, cell-based
Details: human
Outline: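 Tubulin, mitochondrial-mass and membrane-permeability phenotypes are per cents of healthy-nucleus cells. Cells were gated by CellPathfinder machine learning into Hoechst high-intensity objects or normal cells, normal cells into healthy, pyknosed or fragmented nuclei, and pyknosed cells into mitotic or apoptotic. Before that, live cells stained at seeding with Hoechst33342, BioTracker Green Microtubule Cytoskeleton Dye, MitoTracker Red and Annexin V Alexa Fluor 680 were imaged on a CQ1 microscope at 37°C and 5% CO2 after compound addition.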

[1] = 12 h, 1 µM, compound concentration 1 uM, replicate 1
[2] = 12 h, 1 µM, compound concentration 1 uM, replicate 2
[3] = 12 h, 10 µM, compound concentration 10 uM, replicate 1
[4] = 12 h, 10 µM, compound concentration 10 uM, replicate 2
[5] = 24 h, 1 µM, compound concentration 1 uM, replicate 1
[6] = 24 h, 1 µM, compound concentration 1 uM, replicate 2
[7] = 24 h, 10 µM, compound concentration 10 uM, replicate 1
[8] = 24 h, 10 µM, compound concentration 10 uM, replicate 2
[9] = 48 h, 1 µM, compound concentration 1 uM, replicate 1
[10] = 48 h, 1 µM, compound concentration 1 uM, replicate 2
[11] = 48 h, 10 µM, compound concentration 10 uM, replicate 1
[12] = 48 h, 10 µM, compound concentration 10 uM, replicate 2

## CCCn1c(=O)c2[nH]c(-c3cnn(Cc4cccc(C(F)(F)F)c4)c3)nc2n(CC)c1=O [GS 6201]
[1]
  Population Apoptotic (%): 28%
  Population Fragmented Nuclei (%): 8%
  Population Healthy Nuclei (%): 78%
  Population Hoechst High Intensity Objects (%): 9%
  Population Membrane Permeable-Phenotype (%): 14%
  Population Mitochondria Different-Phenotype (%): 5%
  Population Mitotic Cells (%): 71%
  Population Normal (%): 90%
  Population Pyknosed Nuclei (%): 13%
  Population Tubulin-Different-Phenotype (%): 14%
  Total Cell Count: 1120
[2]
  Population Apoptotic (%): 42%
  Population Fragmented Nuclei (%): 4%
  Population Healthy Nuclei (%): 88%
  Population Hoechst High Intensity Objects (%): 2%
  Population Membrane Permeable-Phenotype (%): 8%
  Population Mitochondria Different-Phenotype (%): 9%
  Population Mitotic Cells (%): 57%
  Population Normal (%): 97%
  Population Pyknosed Nuclei (%): 7%
  Population Tubulin-Different-Phenotype (%): 28%
  Total Cell Count: 75
[3]
  Population Apoptotic (%): 35%
  Population Fragmented Nuclei (%): 34%
  Population Healthy Nuclei (%): 52%
  Population Hoechst High Intensity Objects (%): 19%
  Population Membrane Permeable-Phenotype (%): 51%
  Population Mitochondria Different-Phenotype (%): 31%
  Population Mitotic Cells (%): 64%
  Population Normal (%): 80%
  Population Pyknosed Nuclei (%): 12%
  Population Tubulin-Different-Phenotype (%): 82%
  Total Cell Count: 118
[4]
  Population Apoptotic (%): 50%
  Population Fragmented Nuclei (%): 17%
  Population Healthy Nuclei (%): 77%
  Population Hoechst High Intensity Objects (%): 5%
  Population Membrane Permeable-Phenotype (%): 3%
  Population Mitochondria Different-Phenotype (%): 20%
  Population Mitotic Cells (%): 50%
  Population Normal (%): 94%
  Population Pyknosed Nuclei (%): 4%
  Population Tubulin-Different-Phenotype (%): 10%
  Total Cell Count: 98
[5]
  Population Apoptotic (%): 27%
  Population Fragmented Nuclei (%): 8%
  Population Healthy Nuclei (%): 82%
  Population Hoechst High Intensity Objects (%): 7%
  Population Membrane Permeable-Phenotype (%): 7%
  Population Mitochondria Different-Phenotype (%): 7%
  Population Mitotic Cells (%): 72%
  Population Normal (%): 92%
  Population Pyknosed Nuclei (%): 8%
  Population Tubulin-Different-Phenotype (%): 8%
  Total Cell Count: 2066
[6]
  Population Apoptotic (%): 50%
  Population Fragmented Nuclei (%): 5%
  Population Healthy Nuclei (%): 90%
  Population Hoechst High Intensity Objects (%): 4%
  Population Membrane Permeable-Phenotype (%): 2%
  Population Mitochondria Different-Phenotype (%): 10%
  Population Mitotic Cells (%): 50%
  Population Normal (%): 95%
  Population Pyknosed Nuclei (%): 4%
  Population Tubulin-Different-Phenotype (%): 30%
  Total Cell Count: 81
[7]
  Population Apoptotic (%): 64%
  Population Fragmented Nuclei (%): 44%
  Population Healthy Nuclei (%): 41%
  Population Hoechst High Intensity Objects (%): 16%
  Population Membrane Permeable-Phenotype (%): 47%
  Population Mitochondria Different-Phenotype (%): 31%
  Population Mitotic Cells (%): 35%
  Population Normal (%): 83%
  Population Pyknosed Nuclei (%): 14%
  Population Tubulin-Different-Phenotype (%): 58%
  Total Cell Count: 133
[8]
  Population Apoptotic (%): 50%
  Population Fragmented Nuclei (%): 17%
  Population Healthy Nuclei (%): 72%
  Population Hoechst High Intensity Objects (%): 3%
  Population Membrane Permeable-Phenotype (%): 5%
  Population Mitochondria Different-Phenotype (%): 11%
  Population Mitotic Cells (%): 50%
  Population Normal (%): 96%
  Population Pyknosed Nuclei (%): 10%
  Population Tubulin-Different-Phenotype (%): 9%
  Total Cell Count: 139
[9]
  Population Apoptotic (%): 44%
  Population Fragmented Nuclei (%): 8%
  Population Healthy Nuclei (%): 82%
  Population Hoechst High Intensity Objects (%): 1%
  Population Membrane Permeable-Phenotype (%): 3%
  Population Mitochondria Different-Phenotype (%): 11%
  Population Mitotic Cells (%): 55%
  Population Normal (%): 98%
  Population Pyknosed Nuclei (%): 9%
  Population Tubulin-Different-Phenotype (%): 7%
  Total Cell Count: 2377
[10]
  Population Apoptotic (%): 41%
  Population Fragmented Nuclei (%): 2%
  Population Healthy Nuclei (%): 91%
  Population Membrane Permeable-Phenotype (%): 1%
  Population Mitochondria Different-Phenotype (%): 13%
  Population Mitotic Cells (%): 58%
  Population Pyknosed Nuclei (%): 5%
  Population Tubulin-Different-Phenotype (%): 35%
  Total Cell Count: 110
[11]
  Population Apoptotic (%): 67%
  Population Fragmented Nuclei (%): 51%
  Population Healthy Nuclei (%): 34%
  Population Hoechst High Intensity Objects (%): 13%
  Population Membrane Permeable-Phenotype (%): 50%
  Population Mitochondria Different-Phenotype (%): 29%
  Population Mitotic Cells (%): 32%
  Population Normal (%): 86%
  Population Pyknosed Nuclei (%): 13%
  Population Tubulin-Different-Phenotype (%): 47%
  Total Cell Count: 198
[12]
  Population Apoptotic (%): 22%
  Population Fragmented Nuclei (%): 12%
  Population Healthy Nuclei (%): 80%
  Population Hoechst High Intensity Objects (%): 2%
  Population Membrane Permeable-Phenotype (%): 9%
  Population Mitochondria Different-Phenotype (%): 13%
  Population Mitotic Cells (%): 77%
  Population Normal (%): 97%
  Population Pyknosed Nuclei (%): 6%
  Population Tubulin-Different-Phenotype (%): 13%
  Total Cell Count: 214

## CCn1cc(-c2ccnc3[nH]c(-c4cccc(CN(C)C)c4)cc23)c(-c2ccc(NC(=O)N(C)C)cc2)n1 [GSK-1070916]
[1]
  Population Apoptotic (%): 25%
  Population Fragmented Nuclei (%): 4%
  Population Healthy Nuclei (%): 91%
  Population Hoechst High Intensity Objects (%): 2%
  Population Membrane Permeable-Phenotype (%): 28%
  Population Mitochondria Different-Phenotype (%): 17%
  Population Mitotic Cells (%): 75%
  Population Normal (%): 97%
  Population Pyknosed Nuclei (%): 3%
  Population Tubulin-Different-Phenotype (%): 24%
  Total Cell Count: 141
[2]
  Population Apoptotic (%): 100%
  Population Fragmented Nuclei (%): 12%
  Population Healthy Nuclei (%): 86%
  Population Hoechst High Intensity Objects (%): 14%
  Population Membrane Permeable-Phenotype (%): 30%
  Population Mitochondria Different-Phenotype (%): 35%
  Population Mitotic Cells (%): 0%
  Population Normal (%): 85%
  Population Pyknosed Nuclei (%): 1%
  Population Tubulin-Different-Phenotype (%): 26%
  Total Cell Count: 97
[3]
  Population Apoptotic (%): 50%
  Population Fragmented Nuclei (%): 12%
  Population Healthy Nuclei (%): 62%
  Population Hoechst High Intensity Objects (%): 9%
  Population Membrane Permeable-Phenotype (%): 32%
  Population Mitochondria Different-Phenotype (%): 44%
  Population Mitotic Cells (%): 49%
  Population Normal (%): 90%
  Population Pyknosed Nuclei (%): 24%
  Population Tubulin-Different-Phenotype (%): 99%
  Total Cell Count: 207
[4]
  Population Apoptotic (%): 48%
  Population Fragmented Nuclei (%): 24%
  Population Healthy Nuclei (%): 48%
  Population Hoechst High Intensity Objects (%): 16%
  Population Membrane Permeable-Phenotype (%): 37%
  Population Mitochondria Different-Phenotype (%): 67%
  Population Mitotic Cells (%): 51%
  Population Normal (%): 83%
  Population Pyknosed Nuclei (%): 27%
  Population Tubulin-Different-Phenotype (%): 100%
  Total Cell Count: 76
[5]
  Population Apoptotic (%): 38%
  Population Fragmented Nuclei (%): 6%
  Population Healthy Nuclei (%): 81%
  Population Hoechst High Intensity Objects (%): 2%
  Population Membrane Permeable-Phenotype (%): 15%
  Population Mitochondria Different-Phenotype (%): 27%
  Population Mitotic Cells (%): 61%
  Population Normal (%): 97%
  Population Pyknosed Nuclei (%): 12%
  Population Tubulin-Different-Phenotype (%): 15%
  Total Cell Count: 141
[6]
  Population Apoptotic (%): 40%
  Population Fragmented Nuclei (%): 8%
  Population Healthy Nuclei (%): 83%
  Population Hoechst High Intensity Objects (%): 18%
  Population Membrane Permeable-Phenotype (%): 22%
  Population Mitochondria Different-Phenotype (%): 63%
  Population Mitotic Cells (%): 60%
  Population Normal (%): 81%
  Population Pyknosed Nuclei (%): 8%
  Population Tubulin-Different-Phenotype (%): 18%
  Total Cell Count: 92
[7]
  Population Apoptotic (%): 65%
  Population Fragmented Nuclei (%): 13%
  Population Healthy Nuclei (%): 45%
  Population Hoechst High Intensity Objects (%): 16%
  Population Membrane Permeable-Phenotype (%): 50%
  Population Mitochondria Different-Phenotype (%): 85%
  Population Mitotic Cells (%): 34%
  Population Normal (%): 83%
  Population Pyknosed Nuclei (%): 40%
  Population Tubulin-Different-Phenotype (%): 98%
  Total Cell Count: 216
[8]
  Population Apoptotic (%): 64%
  Population Fragmented Nuclei (%): 17%
  Population Healthy Nuclei (%): 36%
  Population Hoechst High Intensity Objects (%): 18%
  Population Membrane Permeable-Phenotype (%): 63%
  Population Mitochondria Different-Phenotype (%): 87%
  Population Mitotic Cells (%): 35%
  Population Normal (%): 81%
  Population Pyknosed Nuclei (%): 45%
  Population Tubulin-Different-Phenotype (%): 100%
  Total Cell Count: 72
